Assay results pooled from the literature.
Protocols differ between the studies behind these lines.
Oprk1: Kappa-type opioid receptor (Oprk1, Mus musculus, UniProt P33534)
BCHE: Cholinesterase (BCHE, Homo sapiens, UniProt P06276)
MC4R: Melanocortin receptor 4 (MC4R, Homo sapiens, UniProt P32245)

Compound	target	assay	quantity	value
Cc1c(CC(=O)N[C@@H](CN2CCc3ccccc3C2)C(C)C)cccc1[N+](=O)[O-]	Oprk1	ligand displacement, radioligand	Ki	3380 nM
CC(C)c1cc2c(c(O)c1O)[C@@]13CCCC(C)(C)[C@@H]1[C@H](OC3=O)[C@H]2O	BCHE	enzyme activity, inhibitor, absorbance	Ki	0.2 nM
C=CCOc1ccc(C(=O)/C=C/c2ccc(OC)cc2)c(OS(C)(=O)=O)c1I	BCHE	enzyme activity, inhibitor	IC50	53800 nM
CC(C)[C@H](CN1CCc2ccccc2C1)NC(=O)Cc1c[nH]c2ccccc12	Oprk1	ligand displacement, radioligand	Ki	2810 nM
COc1cc2c(cc1OC)CN(CCc1ccc(NC(=O)c3cccc4c(=O)c5cccc(OC)c5[nH]c34)cc1)CC2	Muscarinic acetylcholine receptor M5 (CHRM5, Homo sapiens, UniProt P08912)	cell-free assay	Ki	> 10000 nM
CC(C)c1cc2c(c(O)c1O)[C@@]1(C(=O)O)CCCC(C)(C)[C@@H]1CC2	BCHE	enzyme activity, inhibitor	IC50	0.66 nM
CCCC[C@H](NC(C)=O)C(=O)N[C@H]1CC(=O)NCCCC[C@@H](C(=O)N2CCC[C@@H]2C(=O)N[C@@H](C(=O)N2CCC[C@@H]2C(N)=O)C(C)C)NC(=O)[C@H](Cc2c[nH]c3ccccc23)NC(=O)[C@H](CCCNC(=N)N)NC(=O)[C@@H](Cc2ccccc2)NC(=O)[C@@H]2CCCN2C1=O	MC4R	cAMP, agonist	EC50	0.89 nM
C=CCOc1ccc(C(=O)/C=C/c2cccc(F)c2)c(OS(=O)(=O)c2ccc(F)cc2)c1I	BCHE	enzyme activity, inhibitor	IC50	30200 nM
COc1c2c(cc3c1-c1c(cc4c(c1OC)OCO4)C[C@H](C)[C@H](C)C3)OCO2	BCHE	enzyme activity, inhibitor, Ellman	IC50	> 100000 nM
CC(C)c1cc2c(c(O)c1O)[C@@]13CCCC(C)(C)[C@@H]1C[C@@H]2OC3=O	BCHE	enzyme activity, inhibitor, absorbance	Ki	0.3 nM
COc1cc(/C=C/C(=O)O)ccc1OCc1cn(CC(=O)Nc2ccc(Cl)cc2Cl)nn1	BCHE	enzyme activity, inhibitor, Ellman	Ki	1850 nM
C=CCOc1ccc(C(=O)/C=C/c2ccc(OC)cc2)c(OS(=O)(=O)c2ccc(OC)cc2)c1I	BCHE	enzyme activity, inhibitor	IC50	30100 nM
CC(C)[C@H](CN1CCc2ccccc2C1)NC(=O)c1cccc(-c2cccc(O)c2)c1	Oprk1	ligand displacement, radioligand	Ki	870 nM
CSCC[C@H](NC(=O)[C@H](CCCNC(=N)N)NC(=O)[C@H](Cc1ccc(O)cc1)NC(=O)[C@@H]1CCCN1C(=O)CNC(=O)[C@H](CCC(=O)O)NC(=O)[C@H](Cc1c[nH]cn1)NC(=O)[C@H](CCCCN)NC(=O)[C@H](CCCCN)NC(=O)[C@H](CCC(=O)O)NC(=O)[C@H](C)N)C(=O)N[C@@H](CCC(=O)O)C(=O)N[C@@H](Cc1c[nH]cn1)C(=O)N[C@@H](Cc1ccccc1)C(=O)N[C@@H](CCCNC(=N)N)C(=O)N[C@@H](Cc1c[nH]c2ccccc12)C(=O)NCC(=O)N[C@@H](CO)C(=O)N1CCC[C@H]1C(=O)N1CCC[C@H]1C(=O)N[C@@H](CCCCN)C(=O)N[C@@H](CC(=O)O)C(=O)O	MC4R	reporter gene, agonist, luciferase	EC50	1.46 nM
CCCC(=O)CC(=O)N[C@H]1CCOC1=O	qscR (Pseudomonas aeruginosa, UniProt G3XD77)	reporter gene, agonist	EC50	13000 nM
C=CCOc1ccc(C(=O)/C=C/c2ccc(OC)cc2)c(OS(=O)(=O)c2ccc(F)cc2)c1I	BCHE	enzyme activity, inhibitor	IC50	11300 nM
CC(C)c1cc2c(c(O)c1O)[C@@]13CCCC(C)(C)[C@@H]1[C@@H](O)[C@@H]2OC3=O	BCHE	enzyme activity, inhibitor, absorbance	Ki	0.33 nM
